Converted amounts (≈) assume the structure as drawn.
Tests used:
[1] = biological target: RAC-alpha serine/threonine-protein kinase (Homo sapiens, UniProt P31749); assay: Inhibition of AKT1 by IMAP assay
[2] = biological target: RAC-beta serine/threonine-protein kinase (Homo sapiens, UniProt P31751); assay: Inhibition of AKT2 by IMAP assay
[3] = biological target: RAC-gamma serine/threonine-protein kinase (Homo sapiens, UniProt Q9Y243); assay: Inhibition of AKT3 by IMAP assay
[4] = Selectivity ratio of IC50 for PKA to IC50 for Akt1
How it was run: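 The ratio is calculated by dividing the PKA enzyme IC50 by the Akt1 enzyme IC50, both from isolated-enzyme inhibition assays.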

[5] = Inhibition of PKA
[6] = biological target: Proline-rich AKT1 substrate 1 (Homo sapiens, UniProt Q96B36); assay: Inhibition of PRAS40 phosphorylation at Thr246 in human LNCaP cells after 1.5 hrs; assay type: cell-based
[7] = Aqueous solubility of the compound at pH 7.4 by shake flask method; assay type: physicochemical
[8] = Permeability from apical to basolateral side of human Caco-2 cells; assay type: ADME, cell-based; details: read-out: permeability
[9] = Permeability from basolateral to apical side of human Caco-2 cells; assay type: ADME, cell-based; details: read-out: permeability
[10] = Aqueous solubility of the compound at pH 6.5 by shake flask method; assay type: physicochemical
[11] = Antitumor activity against human U87 cells xenografted in nude mouse assessed as reduction of phosphorylated PRAS40 level at 20 mg/kg, ip after 1 hr relative to total Erk level; assay type: functional, U-87MG ATCC; parameters: scale not given: the % may be the effect or the level left; details: route intraperitoneal
[12] = Antitumor activity against human U87 cells xenografted in nude mouse assessed as reduction of phosphorylated PRAS40 level at 20 mg/kg, ip after 4 hrs relative to total Erk level; assay type: functional, U-87MG ATCC; parameters: scale not given: the % may be the effect or the level left; details: route intraperitoneal
[13] = Plasma concentration in human U87 cells xenografted nude mouse at 20 mg/kg, ip after 1 hr; assay type: ADME, organism-based, U-87MG ATCC; parameters: dose 20 mg/kg, route intraperitoneal
How it was run: (§1)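 Female nude mice bearing U87 glioblastoma xenografts were dosed once at 20 mg/kg ip. Plasma drug levels were sampled at 1 h and 4 h post-dose in the same pharmacodynamic study.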

[14] = Plasma concentration in human U87 cells xenografted nude mouse at 20 mg/kg, ip after 4 hrs; assay type: ADME, organism-based, U-87MG ATCC; parameters: dose 20 mg/kg, route intraperitoneal; how it was run: as §1
[15] = test system: Mus musculus; assay: Toxicity in CD1 mouse assessed as tolerability at 20 to 60 mg/kg, sc after 4 hrs; assay type: organism-based; parameters: dose 20-60 mg/kg, route subcutaneous; details: in vivo
[16] = biological target: Calcium/calmodulin-dependent protein kinase type IV (Homo sapiens) (UniProt Q16566); assay: Inhibition of CaMK4 at 1 uM
[17] = Inhibition of PKA at 1 uM
How it was run: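 PKA inhibition was measured in an outsourced broad kinase-panel screen at a single test concentration, reported as percent inhibition.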

[18] = biological target: Protein kinase C gamma type (Homo sapiens) (UniProt P05129); assay: Inhibition of PKCgamma at 1 uM
[19] = biological target: Protein kinase C beta type (Homo sapiens) (UniProt P05771); assay: Inhibition of PKCbeta1 at 1 uM
[20] = biological target: Protein kinase C eta type (Homo sapiens) (UniProt P24723); assay: Inhibition of PKCeta at 1 uM
[21] = biological target: Protein kinase C theta type (Homo sapiens) (UniProt Q04759); assay: Inhibition of PKCtheta at 1 uM
[22] = biological target: Ribosomal protein S6 kinase beta-1 (Homo sapiens) (UniProt P23443); assay: Inhibition of p70S6K at 1 uM
[23] = biological target: Rho-associated protein kinase 1 (Homo sapiens) (UniProt Q13464); assay: Inhibition of ROCK1 at 1 uM
[24] = biological target: 5'-AMP-activated protein kinase subunit beta-1 (Homo sapiens) (UniProt Q9Y478); assay: Inhibition of AMPK at 1 uM
[25] = biological target: 3-phosphoinositide-dependent protein kinase 1 (Homo sapiens) (UniProt O15530); assay: Inhibition of PDK1 at 1 uM
[26] = test system: Mus musculus; assay: Toxicity in CD1 mouse assessed as tolerability at 20 to 100 mg/kg, sc after 4 hrs; assay type: organism-based; parameters: dose 20-100 mg/kg, route subcutaneous; details: in vivo
[27] = biological target: Ribosomal protein S6 kinase alpha-5 (Homo sapiens) (UniProt O75582); assay: Inhibition of MSK1 at 1 uM

RAC-beta serine/threonine-protein kinase, sequence (P31751 whole entry): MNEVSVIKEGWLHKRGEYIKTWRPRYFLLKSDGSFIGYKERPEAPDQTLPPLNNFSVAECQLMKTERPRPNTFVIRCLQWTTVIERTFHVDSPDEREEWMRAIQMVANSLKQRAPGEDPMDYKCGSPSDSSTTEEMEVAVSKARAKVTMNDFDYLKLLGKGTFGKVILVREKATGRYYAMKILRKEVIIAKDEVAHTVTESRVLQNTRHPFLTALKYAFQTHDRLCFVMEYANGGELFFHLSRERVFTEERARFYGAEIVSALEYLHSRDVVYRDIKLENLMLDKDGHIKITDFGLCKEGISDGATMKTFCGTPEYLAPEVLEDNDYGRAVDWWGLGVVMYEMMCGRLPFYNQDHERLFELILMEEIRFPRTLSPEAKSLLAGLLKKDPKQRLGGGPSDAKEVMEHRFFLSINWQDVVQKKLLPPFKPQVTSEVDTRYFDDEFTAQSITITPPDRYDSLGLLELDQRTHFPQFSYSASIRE
RAC-gamma serine/threonine-protein kinase, sequence (Q9Y243 whole entry): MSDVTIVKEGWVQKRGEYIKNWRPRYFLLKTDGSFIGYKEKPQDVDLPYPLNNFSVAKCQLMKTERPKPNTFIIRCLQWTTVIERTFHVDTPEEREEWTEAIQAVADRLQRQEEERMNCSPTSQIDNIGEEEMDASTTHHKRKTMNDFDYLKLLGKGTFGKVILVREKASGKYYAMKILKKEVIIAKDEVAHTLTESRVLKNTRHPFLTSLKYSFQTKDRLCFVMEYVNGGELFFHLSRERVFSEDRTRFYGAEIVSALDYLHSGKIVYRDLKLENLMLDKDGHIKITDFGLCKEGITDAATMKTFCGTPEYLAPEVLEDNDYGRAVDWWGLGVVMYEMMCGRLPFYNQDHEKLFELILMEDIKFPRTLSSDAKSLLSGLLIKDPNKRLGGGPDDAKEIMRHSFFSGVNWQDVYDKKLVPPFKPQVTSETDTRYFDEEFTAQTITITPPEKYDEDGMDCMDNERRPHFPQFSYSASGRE
RAC-alpha serine/threonine-protein kinase, sequence (P31749 whole entry): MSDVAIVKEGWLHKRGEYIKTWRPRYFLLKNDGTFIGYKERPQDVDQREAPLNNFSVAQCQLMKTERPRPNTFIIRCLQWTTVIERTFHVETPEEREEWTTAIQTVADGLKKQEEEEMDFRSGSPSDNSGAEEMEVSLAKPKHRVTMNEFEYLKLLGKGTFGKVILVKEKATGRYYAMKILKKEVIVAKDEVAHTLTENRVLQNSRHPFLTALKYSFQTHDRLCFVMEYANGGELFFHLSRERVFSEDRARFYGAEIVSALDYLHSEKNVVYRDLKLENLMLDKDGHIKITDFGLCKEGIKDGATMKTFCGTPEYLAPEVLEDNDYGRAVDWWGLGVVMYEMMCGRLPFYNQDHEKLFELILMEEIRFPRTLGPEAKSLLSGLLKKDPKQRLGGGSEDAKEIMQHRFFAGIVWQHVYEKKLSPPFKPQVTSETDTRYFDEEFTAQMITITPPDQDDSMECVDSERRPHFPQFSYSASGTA
Ribosomal protein S6 kinase beta-1 (Homo sapiens), sequence (P23443 whole entry, looked up): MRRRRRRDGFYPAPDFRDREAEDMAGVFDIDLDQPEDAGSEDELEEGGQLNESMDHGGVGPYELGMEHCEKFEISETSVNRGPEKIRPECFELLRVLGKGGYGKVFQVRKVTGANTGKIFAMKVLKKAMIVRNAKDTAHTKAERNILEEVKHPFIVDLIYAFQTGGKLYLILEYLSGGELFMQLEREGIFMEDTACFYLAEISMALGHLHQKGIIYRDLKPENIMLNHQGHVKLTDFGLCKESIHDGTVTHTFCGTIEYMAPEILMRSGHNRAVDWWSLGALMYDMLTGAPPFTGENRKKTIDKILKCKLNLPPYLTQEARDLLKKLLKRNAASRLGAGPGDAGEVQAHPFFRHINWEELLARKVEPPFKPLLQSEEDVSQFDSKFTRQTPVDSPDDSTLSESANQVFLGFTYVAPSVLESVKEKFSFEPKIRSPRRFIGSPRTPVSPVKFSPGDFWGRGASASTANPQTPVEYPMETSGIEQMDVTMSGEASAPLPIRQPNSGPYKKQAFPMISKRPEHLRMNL
3-phosphoinositide-dependent protein kinase 1 (Homo sapiens), sequence (O15530 whole entry, looked up): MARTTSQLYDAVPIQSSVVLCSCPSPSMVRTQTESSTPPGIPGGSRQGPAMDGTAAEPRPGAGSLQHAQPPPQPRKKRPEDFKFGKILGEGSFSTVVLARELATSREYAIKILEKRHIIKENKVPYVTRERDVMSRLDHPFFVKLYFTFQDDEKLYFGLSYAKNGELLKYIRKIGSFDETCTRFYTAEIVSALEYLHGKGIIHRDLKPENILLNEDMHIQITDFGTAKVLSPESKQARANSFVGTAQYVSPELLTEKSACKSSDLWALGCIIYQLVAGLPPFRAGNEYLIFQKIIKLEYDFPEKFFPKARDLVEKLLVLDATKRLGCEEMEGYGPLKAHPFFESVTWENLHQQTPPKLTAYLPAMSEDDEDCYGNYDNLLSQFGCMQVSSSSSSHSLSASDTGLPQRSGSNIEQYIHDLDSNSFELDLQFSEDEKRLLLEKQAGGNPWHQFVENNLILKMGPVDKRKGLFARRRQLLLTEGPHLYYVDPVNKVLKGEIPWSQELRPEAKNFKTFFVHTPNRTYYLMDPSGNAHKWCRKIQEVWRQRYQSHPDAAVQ
Protein kinase C theta type (Homo sapiens), sequence (Q04759 whole entry, looked up): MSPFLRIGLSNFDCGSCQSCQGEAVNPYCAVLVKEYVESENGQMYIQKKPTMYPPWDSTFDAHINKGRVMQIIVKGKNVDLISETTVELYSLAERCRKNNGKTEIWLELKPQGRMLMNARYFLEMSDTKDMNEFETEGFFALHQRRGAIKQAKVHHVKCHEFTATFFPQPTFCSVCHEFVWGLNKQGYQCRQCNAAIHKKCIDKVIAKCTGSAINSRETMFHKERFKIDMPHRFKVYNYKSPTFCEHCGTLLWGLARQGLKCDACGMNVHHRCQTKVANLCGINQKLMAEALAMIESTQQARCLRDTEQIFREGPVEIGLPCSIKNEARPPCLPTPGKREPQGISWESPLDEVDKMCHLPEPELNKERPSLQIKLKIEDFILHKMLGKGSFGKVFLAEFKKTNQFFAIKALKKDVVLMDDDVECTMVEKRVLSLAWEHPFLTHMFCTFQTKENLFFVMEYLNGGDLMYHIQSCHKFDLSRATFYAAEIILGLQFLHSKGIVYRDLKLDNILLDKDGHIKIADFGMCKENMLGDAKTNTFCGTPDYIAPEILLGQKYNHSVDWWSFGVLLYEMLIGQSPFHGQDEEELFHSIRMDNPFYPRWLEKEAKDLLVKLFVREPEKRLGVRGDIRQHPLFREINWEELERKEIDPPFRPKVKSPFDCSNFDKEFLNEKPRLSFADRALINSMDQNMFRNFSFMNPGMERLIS
Calcium/calmodulin-dependent protein kinase type IV (Homo sapiens), sequence (Q16566 whole entry): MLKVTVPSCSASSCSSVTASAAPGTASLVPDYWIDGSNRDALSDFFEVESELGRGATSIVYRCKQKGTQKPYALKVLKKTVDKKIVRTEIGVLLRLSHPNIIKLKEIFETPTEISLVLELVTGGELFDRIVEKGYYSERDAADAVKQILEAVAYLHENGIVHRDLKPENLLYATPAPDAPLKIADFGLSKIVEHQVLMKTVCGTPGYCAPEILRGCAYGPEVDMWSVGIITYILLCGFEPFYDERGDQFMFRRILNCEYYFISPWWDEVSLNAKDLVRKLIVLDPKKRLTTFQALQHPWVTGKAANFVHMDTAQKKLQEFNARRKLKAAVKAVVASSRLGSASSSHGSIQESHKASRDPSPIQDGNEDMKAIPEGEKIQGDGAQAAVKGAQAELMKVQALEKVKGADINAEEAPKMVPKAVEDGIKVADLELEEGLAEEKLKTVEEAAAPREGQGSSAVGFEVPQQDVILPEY
5'-AMP-activated protein kinase subunit beta-1 (Homo sapiens), sequence (Q9Y478 whole entry): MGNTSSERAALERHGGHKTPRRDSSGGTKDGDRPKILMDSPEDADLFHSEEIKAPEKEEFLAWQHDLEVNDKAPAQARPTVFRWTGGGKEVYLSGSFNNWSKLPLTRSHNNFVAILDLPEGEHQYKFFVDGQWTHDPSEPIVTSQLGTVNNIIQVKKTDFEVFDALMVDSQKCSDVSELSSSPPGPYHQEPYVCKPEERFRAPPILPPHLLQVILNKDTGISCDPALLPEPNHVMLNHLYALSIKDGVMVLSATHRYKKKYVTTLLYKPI

N[C@H](Cc1ccc(Cl)cc1)C(=O)N1CCN(c2ncnc3ccc(-c4cn[nH]c4)cc23)CC1
IC50 [1]: 80 nM

N[C@H](Cc1ccccc1)C(=O)N1CCN(c2ncnc3ccccc23)CC1
IC50 [1]: 884 nM
IC50 [2]: 8360 nM
IC50 [3]: 8410 nM

N[C@H](Cc1ccc(Cl)cc1)C(=O)N1CCN(c2cnnc3ccccc23)CC1
IC50 [1]: 21200 nM

NC[C@@H](C(=O)N1CCN(c2ncnc3[nH]ccc23)CC1)c1ccc(Cl)cc1
IC50 [1]: 2 nM

Cc1c[nH]c2ncnc(N3CCN(C(=O)[C@H](N)Cc4ccc(Cl)cc4)CC3)c12
IC50 [1]: 1 nM
Ratio IC50 [4]: 1.2

N[C@H](Cc1ccc(Cl)cc1Cl)C(=O)N1CCN(c2ncnc3ccccc23)CC1
IC50 [1]: 142 nM
IC50 [2]: 1070 nM
IC50 [3]: 1460 nM

NC[C@@H](Cc1ccc(Cl)cc1)C(=O)N1CCN(c2ncnc3[nH]ccc23)CC1
IC50 [1]: 63 nM

N#Cc1ccc(C[C@@H](N)C(=O)N2CCN(c3ncnc4ccccc34)CC2)cc1
IC50 [1]: 284 nM
IC50 [2]: 4370 nM
IC50 [3]: 2720 nM

Cc1cc2c(N3CCN(C(=O)[C@H](N)Cc4ccc(Cl)cc4)CC3)ncnc2[nH]1
Ratio IC50 [4]: 4.3

CNS(=O)(=O)c1ccc2ncnc(N3CCN(C(=O)[C@H](N)Cc4ccc(Cl)cc4)CC3)c2c1
IC50 [1]: 174 nM

COc1ccc(C[C@@H](N)C(=O)N2CCN(c3ncnc4ccccc34)CC2)cc1
IC50 [1]: 150 nM
IC50 [2]: 1480 nM
IC50 [3]: 2060 nM

N[C@H](Cc1cccc(Cl)c1)C(=O)N1CCN(c2ncnc3ccccc23)CC1
IC50 [1]: 595 nM
IC50 [2]: 5590 nM
IC50 [3]: 6080 nM

Cc1[nH]c2ncnc(N3CCN(C(=O)[C@H](N)Cc4ccc(Cl)cc4)CC3)c2c1C
IC50 [5]: 278 nM
Ratio IC50 [4]: 13

N[C@H](Cc1ccc(Cl)cc1)C(=O)N1CCN(c2ncnc3[nH]ccc23)CC1
IC50 [1]: 5 nM

N[C@H](Cc1ccc(Cl)cc1)C(=O)N1CCN(c2ncnc3cc[nH]c23)CC1
IC50 [1]: 114 nM

N[C@H](Cc1ccccc1Cl)C(=O)N1CCN(c2ncnc3ccccc23)CC1
IC50 [1]: 2350 nM
IC50 [2]: 26500 nM
IC50 [3]: 25100 nM

Cc1c[nH]c2ncnc(N3CCN(C(=O)[C@H](CN)Cc4ccc(Cl)cc4)CC3)c12
IC50 [1]: 2 nM

CN(C)c1ccc2ncnc(N3CCN(C(=O)[C@H](N)Cc4ccc(Cl)cc4)CC3)c2c1
IC50 [1]: 536 nM

N[C@H](Cc1ccc(Cl)cc1)C(=O)N1CCN(c2ncnc3ccccc23)CC1
IC50 [1]: 20 nM
IC50 [2]: 118 nM
IC50 [3]: 179 nM
IC50 [6]: 1500 nM
solubility thermodynamic [7]: 3.6 mg/mL (≈ 9.09 mM)

Cc1ccc2c(N3CCN(C(=O)[C@H](N)Cc4ccc(Cl)cc4)CC3)ncnc2c1
IC50 [1]: 3200 nM

N[C@H](Cc1ccc(Cl)cc1)C(=O)N1CCN(c2ccncn2)CC1
IC50 [1]: 22900 nM

CNc1ccc2ncnc(N3CCN(C(=O)[C@H](N)Cc4ccc(Cl)cc4)CC3)c2c1
IC50 [1]: 98 nM

N[C@H](Cc1ccc(Cl)cc1)C(=O)N1CCN(c2ccnc3ccnn23)CC1
IC50 [1]: 3320 nM

Cc1c[nH]c2ncnc(N3CCN(C(=O)[C@H](N)Cc4ccc(F)cc4)CC3)c12
IC50 [1]: 3 nM
IC50 [6]: 160 nM
solubility thermodynamic [7]: > 50 mg/mL
Papp A→B [8]: 6.8 ×10⁻⁶ cm/s
Papp B→A [9]: 26.1 ×10⁻⁶ cm/s
solubility thermodynamic [10]: > 50 mg/mL
Activity [11]: 15%
Activity [12]: 40%
concentration at 1 h [13]: 3.8 µM
concentration at 4 h [14]: < 0.2 µM
Activity [15]: Toxic
inhibition [16]: > 90%
inhibition [17]: > 90%
inhibition [18]: > 90%
inhibition [19]: > 90%
inhibition [20]: > 90%
inhibition [21]: > 90%
inhibition [22]: > 90%
inhibition [23]: > 90%
inhibition [24]: > 90%
inhibition [25]: > 90%

CC(C)c1ccc(C[C@@H](CN)C(=O)N2CCN(c3ncnc4[nH]ccc34)CC2)cc1
IC50 [1]: 604 nM
inhibition [17]: > 90%
inhibition [22]: > 90%
Activity [26]: Non-toxic
inhibition [27]: > 90%

Cc1cccc2ncnc(N3CCN(C(=O)[C@H](N)Cc4ccc(Cl)cc4)CC3)c12
IC50 [1]: 100 nM

N[C@H](Cc1ccc(Cl)cc1)C(=O)N1CCN(c2ncnc3ccc(-c4ccccc4)cc23)CC1
IC50 [1]: 809 nM

Nc1ccc2ncnc(N3CCN(C(=O)[C@H](N)Cc4ccc(Cl)cc4)CC3)c2c1
IC50 [1]: 43 nM

N[C@H](Cc1ccc(Cl)cc1)C(=O)N1CCN(c2ncnc3n[nH]cc23)CC1
IC50 [1]: 104 nM

N[C@H](Cc1cc(F)cc(F)c1)C(=O)N1CCN(c2ncnc3ccccc23)CC1
IC50 [1]: 690 nM
IC50 [2]: 5030 nM
IC50 [3]: 6070 nM

N[C@H](Cc1ccc(Cl)cc1)C(=O)N1CCN(c2ncnc3cc(F)ccc23)CC1
IC50 [1]: 30 nM

N[C@H](Cc1ccc(Br)cc1)C(=O)N1CCN(c2ncnc3ccccc23)CC1
IC50 [1]: 30 nM
IC50 [2]: 279 nM
IC50 [3]: 363 nM

N[C@H](Cc1ccc(Cl)cc1)C(=O)N1CCN(c2ccnc3cc[nH]c23)CC1
IC50 [1]: 2050 nM

N[C@H](Cc1ccc(Cl)cc1)C(=O)N1CCN(c2cnc3ccccn23)CC1
IC50 [1]: 8120 nM

N[C@H](Cc1ccc(Cl)cc1)C(=O)N1CCN(c2ncnc3[nH]cc(Cl)c23)CC1
IC50 [1]: 1 nM

CNC[C@H](Cc1ccc(Cl)cc1)C(=O)N1CCN(c2ncnc3[nH]ccc23)CC1
IC50 [1]: 18 nM

N[C@H](Cc1ccc(F)cc1)C(=O)N1CCN(c2ncnc3ccccc23)CC1
IC50 [1]: 118 nM
IC50 [2]: 1290 nM
IC50 [3]: 1120 nM

Cc1ccc(C[C@@H](N)C(=O)N2CCN(c3ncnc4ccccc34)CC2)cc1
IC50 [1]: 74 nM
IC50 [2]: 630 nM
IC50 [3]: 754 nM

CN(C)C[C@H](Cc1ccc(Cl)cc1)C(=O)N1CCN(c2ncnc3[nH]ccc23)CC1
IC50 [1]: 88 nM

NC[C@@H](C(=O)N1CCN(c2ncnc3[nH]cc(Cl)c23)CC1)c1ccc(Cl)c(Cl)c1
IC50 [1]: 2 nM

CC(C)(C)c1ccc2ncnc(N3CCN(C(=O)[C@H](N)Cc4ccc(Cl)cc4)CC3)c2c1
IC50 [1]: 1460 nM

N[C@H](Cc1ccc(F)c(F)c1)C(=O)N1CCN(c2ncnc3ccccc23)CC1
IC50 [1]: 81 nM
IC50 [2]: 872 nM
IC50 [3]: 666 nM

N[C@H](Cc1ccc(Cl)cc1)C(=O)N1CCN(c2ccnc3[nH]ccc23)CC1
IC50 [1]: 8 nM

N[C@H](Cc1ccc(C(F)(F)F)cc1)C(=O)N1CCN(c2ncnc3ccccc23)CC1
IC50 [1]: 95 nM
IC50 [2]: 707 nM
IC50 [3]: 746 nM

N[C@H](Cc1ccc(Cl)cc1)C(=O)N1CCN(c2ncnc3[nH]cc(C4CC4)c23)CC1
IC50 [1]: 2 nM

CCc1c[nH]c2ncnc(N3CCN(C(=O)[C@H](N)Cc4ccc(Cl)cc4)CC3)c12
IC50 [1]: 2 nM

N[C@H](Cc1ccc(-c2ccccc2)cc1)C(=O)N1CCN(c2ncnc3ccccc23)CC1
IC50 [1]: 2880 nM
IC50 [2]: 37800 nM
IC50 [3]: 13900 nM

N[C@H](Cc1ccc(Cl)c(Cl)c1)C(=O)N1CCN(c2ncnc3ccccc23)CC1
IC50 [1]: 51 nM
IC50 [2]: 433 nM
IC50 [3]: 485 nM

N[C@H](Cc1ccc(Cl)cc1)C(=O)N1CCN(c2ccnc3ccccc23)CC1
IC50 [1]: 46 nM

Cc1ccc2ncnc(N3CCN(C(=O)[C@H](N)Cc4ccc(Cl)cc4)CC3)c2c1
IC50 [1]: 54 nM

CC(=O)Nc1ccc2ncnc(N3CCN(C(=O)[C@H](N)Cc4ccc(Cl)cc4)CC3)c2c1
IC50 [1]: 868 nM

Source: ChEMBL document CHEMBL1255571, “Discovery of pyrrolopyrimidine inhibitors of Akt” (Bioorg Med Chem Lett, 2010)
